Source: ChEMBL document CHEMBL3396970, “Synthesis and biological evaluation of novel 2,3-disubstituted quinoxaline derivatives as antileishmanial and antitrypanosomal agents” (Eur J Med Chem, 2015)

What was measured:
Leishmania amazonensis = test: Antileishmanial activity against promastigote stage of Leishmania amazonensis WHOM/BR/75/JOSEFA after 72 hrs by hemocytometry; format: functional, organism-based
Trypanosoma cruzi [1] = test: Antitrypanosomal activity against epimastigote stage of Trypanosoma cruzi Y after 96 hrs by hemocytometry; format: functional, organism-based
Method in brief: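 Log-phase parasites (promastigotes 3-day, Warren's medium + 10% FBS, 25°C; epimastigotes 4-day, LIT + 10% FBS, 28°C) seeded at 1 × 10^6 cells/mL with compound (0.1-100 µM; DMSO ≤1%). Promastigotes read at 72 h, epimastigotes at 96 h, by hemocytometer counting. IC50 by nonlinear regression.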

[2] = Selectivity ratio of CC50 for monkey LLC-MK2 cells to IC50 for epimastigote stage of epimastigote stage of Trypanosoma cruzi Y; format: ADME, cell-based; conditions: read-out: Ratio CC50/IC50
[3] = Selectivity ratio of CC50 for monkey LLC-MK2 cells to IC50 for epimastigote stage of epimastigote stage of Trypanosoma cruzi Y
[4] = Selectivity ratio of CC50 to IC50 for promastigote stage of Leishmania amazonensis WHOM/BR/75/JOSEFA; design: reference not given here
[5] = Selectivity ratio of CC50 for mouse J774A1 cells to IC50 for promastigote stage of Leishmania amazonensis WHOM/BR/75/JOSEFA; format: ADME, cell-based, J774.A1; conditions: read-out: Ratio CC50/IC50
Trypanosoma cruzi [6] = test: Antitrypanosomal activity against trypomastigote stage of Trypanosoma cruzi Y infected in monkey LLC-MK2 cells after 96 hrs by Pizzi-Brener method; format: functional, organism-based

IC50 (Leishmania amazonensis)	IC50 (Trypanosoma cruzi [1])	EC50 (Trypanosoma cruzi [6])	SMILES	selectivity ratio [2]	selectivity ratio [3]	selectivity ratio [4]	selectivity ratio [5]
8.9 µM	35.7 µM		Cc1ccc(-c2nc3ccccc3nc2-c2ccccc2)cc1				
12.8 µM	21.5 µM		COc1ccc(-c2nc3ccccc3nc2-c2ccccc2)cc1				
21.1 µM	> 100 µM		c1ccc(-c2nc3ccccc3nc2-c2ccccc2)cc1				
29.6 µM	10.8 µM	> 50 µM	CSC(=C[N+](=O)[O-])SC	18.3	18.3	6	6
27.9 µM	32 µM		COc1cccc(N/C(=C\[N+](=O)[O-])SC)c1				
24.1 µM	11.4 µM		CS/C(=C/[N+](=O)[O-])Nc1ccccc1				
28.7 µM	39 µM		COc1ccc(N/C(=C\[N+](=O)[O-])SC)cc1				
42.3 µM	61.9 µM		CS/C(=C/[N+](=O)[O-])Nc1ccc2c(c1)OCCO2				
41.5 µM	67.3 µM		CS/C(=C/[N+](=O)[O-])Nc1ccc(O)cc1				
33 µM	20.4 µM		CS/C(=C/[N+](=O)[O-])Nc1ccc(Br)cc1				
21.9 µM	70.1 µM		CS/C(=C/[N+](=O)[O-])NC1CCCCC1				
19.7 µM	19.7 µM		CS/C(=C/[N+](=O)[O-])Nc1ccc(F)cc1				
73.6 µM	> 100 µM	> 50 µM	CS/C(=C/[N+](=O)[O-])NCCCCO			11.1	11.1
> 100 µM	90.1 µM	> 50 µM	CS/C(=C/[N+](=O)[O-])NCCCO	9.6	9.6		
21.3 µM	25.8 µM	> 50 µM	CS/C(=C/[N+](=O)[O-])Nc1ccc(Cl)cc1	7.3	7.3	6.9	6.9
93.6 µM	38.7 µM	> 50 µM	COc1ccc2nc(Cl)c(SC)nc2c1	19.3	19.3	9.8	9.8
74.1 µM	52.9 µM	> 50 µM	CSc1nc2ccccc2nc1Cl	8.1	8.1	13.5	13.5
> 100 µM	> 100 µM	> 50 µM	COc1ccc2nc(SC)c(Cl)nc2c1				
57.9 µM	47.8 µM	> 50 µM	CSc1nc2ccc(Br)cc2nc1Cl	9.2	9.2	7.4	7.4
45.3 µM	39.4 µM	> 50 µM	CSc1nc2ccc(Cl)cc2nc1Cl	16.1	16.1	22.1	22.1
> 100 µM	> 100 µM		COc1ccc2nc(-c3ccccc3)c(SC)nc2c1				
> 100 µM	> 100 µM		CSc1nc2ccccc2nc1-c1ccccc1				
40.5 µM	> 100 µM		COc1ccc(-c2nc3cc(OC)ccc3nc2-c2ccccc2)cc1				
24.3 µM	36 µM		Cc1ccc(-c2nc3cc(Cl)ccc3nc2-c2ccccc2)cc1				
6.2 µM	40.3 µM	> 50 µM	c1ccc(-c2nc3ccccc3nc2-c2ccc(OCCN3CCOCC3)cc2)cc1	4.6	4.6	8.7	8.7
31.5 µM	43.8 µM	> 50 µM	COc1ccc(-c2nc3ccc(Cl)cc3nc2-c2ccccc2)cc1	6.5	6.5	9.5	9.5

IC50 (Leishmania amazonensis)	IC50 (Trypanosoma cruzi [1])	EC50 (Trypanosoma cruzi [6])	SMILES	selectivity ratio [2]	selectivity ratio [3]	selectivity ratio [4]	selectivity ratio [5]
28.1 µM	42.7 µM	> 50 µM	Clc1ccc2nc(-c3ccccc3)c(-c3ccccc3)nc2c1	6.1	6.1	6.6	6.6
5.3 µM	54 µM	> 50 µM	Clc1cc2nc(-c3ccccc3)c(-c3ccccc3)nc2cc1Cl	8.7	8.7	38.5	38.5
22.2 µM	83.4 µM	> 50 µM	Cc1ccc(-c2nc3cc(Cl)c(Cl)cc3nc2-c2ccccc2)cc1	1.3	1.3	3.2	3.2
5.7 µM	39.2 µM	> 50 µM	Oc1ccc(-c2nc3ccccc3nc2-c2ccc(OCCN3CCCCC3)cc2)cc1	1	1	8.2	8.2
42.8 µM	83.6 µM	> 50 µM	COc1ccc2nc(N(C)C)c(SC)nc2c1	6.2	6.2	5.9	5.9
35.2 µM	86.7 µM	> 50 µM	CCCCNc1nc2ccc(OC)cc2nc1SC	3.1	3.1	2.1	2.1
82.9 µM	> 100 µM	> 50 µM	COc1ccc2nc(NCCO)c(SC)nc2c1			5	5
75.9 µM	93.1 µM	> 50 µM	CCCCNc1nc2ccccc2nc1SC	1.2	1.2	1.9	1.9
96.2 µM	> 100 µM	> 50 µM	CSc1nc2ccccc2nc1NCCO			2.9	2.9
29.8 µM	30.5 µM	> 50 µM	COc1ccc2nc(NC3CCCCC3)c(SC)nc2c1	8.5	8.5	1.2	1.2
30.2 µM	69.2 µM	> 50 µM	CCCCNc1nc2cc(OC)ccc2nc1SC	1.1	1.1	3.5	3.5
> 100 µM	> 100 µM	> 50 µM	COc1ccc2nc(SC)c(NCCO)nc2c1				
21.5 µM	41 µM	> 50 µM	COc1ccc2nc(SC)c(NC3CCCCC3)nc2c1	1.8			2.4
26.9 µM	95.7 µM	> 50 µM	COc1ccc2nc(SC)c(NCC(C)C)nc2c1	0.7	0.7	4.7	4.7
27.1 µM	79.6 µM	> 50 µM	COc1ccc2nc(SC)c(NCCC(C)C)nc2c1	0.7	0.7	3.3	3.3
25.2 µM	41.8 µM	> 50 µM	CCCCNc1nc2cc(Br)ccc2nc1SC	0.9	0.9	5.1	5.1
> 100 µM	> 100 µM	> 50 µM	CSc1nc2ccc(Br)cc2nc1NCCO				
27.6 µM	69.9 µM	> 50 µM	COc1ccc2nc(NCC(C)C)c(SC)nc2c1	1	1	6.7	6.7
24.4 µM	63.6 µM	> 50 µM	CCCCNc1nc2cc(Cl)ccc2nc1SC	1	1	4.6	4.6
> 100 µM	52.3 µM	> 50 µM	CSc1nc2ccc(Cl)cc2nc1NC1CCCCC1	4.8	4.8		
35.9 µM	25.2 µM	> 50 µM	COc1ccc2nc(N(C)C)c(S(C)(=O)=O)nc2c1	6.8	6.8	4.5	4.5
69.2 µM	90.9 µM	> 50 µM	COc1ccc2nc(S(C)(=O)=O)c(NCCO)nc2c1	2.6	2.6	3.7	3.7
> 100 µM	66.8 µM	> 50 µM	CCCCNc1nc2cc(OC)ccc2nc1-c1ccccc1	12.5	12.5		
72.8 µM	> 100 µM	> 50 µM	COc1ccc2nc(-c3ccccc3)c(NCCO)nc2c1			4.8	4.8
50.3 µM	47.6 µM	> 50 µM	COc1ccc2nc(-c3ccccc3)c(NCCN3CCCCC3)nc2c1	3.8	3.8	0.9	0.9
